The subject of experiment [1] is Mus musculus. As to the kind of experiment: Effect on learning and memory process in CD1 albino mouse assessed as improvement in retention latency at 100 mg/kg, ip after 24 hrs by passive avoidance test. Also on record: dose 100 mg/kg. Format: functional, organism-based. A digest of the protocol:
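Male CD-1 mice treated ip 30 min before training in a step-through passive avoidance box, a lighted compartment joined to a dark one by a guillotine door. Training latency recorded, then retention latency 24 h later. Mean of 15-20 mice per group.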

Experiment [2] deals with Mus musculus. The experiment is described as follows: Effect on motor coordination in CD1 albino mouse assessed as number of falls form rotarod at 10 mg/kg, po […] measured for 30 seconds after 30 mins of dosing by rotarod test. In kind it is functional. As to conditions: 10 mg/kg. A digest of the protocol: (§1)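 Rota-rod in male CD-1 mice with a pretest. Test substance given po in 1% CMC; falls from the rotating rod counted over 30 s, assessed 30 min after treatment.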
On the technique in general: Falling from the rotarod earlier than controls is read as motor impairment.

Experiment [3] concerns Mus musculus. The experiment is described as follows: Effect on motor coordination in CD1 albino mouse assessed as number of falls form rotarod at 30 mg/kg, po […] measured for 30 seconds after 30 mins of drug infusion by rotarod test. Format: functional. As to conditions: 30 mg/kg. In outline: as §1
The test system of experiment [4] is Mus musculus. As to the kind of experiment: Anticonvulsant activity against pentylenetetrazole-induced shock in CD1 albino mouse assessed as shock latency at 10 mg/kg, po preincubated for 30 mins before pentylenetetrazole challenge measured for 30 mins (RVb=253.1 +/- 13 seconds). In kind it is functional. As to conditions: 10 mg/kg.
Experiment [5] has as its system Mus musculus. The experiment is described as follows: Anticonvulsant activity against pentylenetetrazole-induced shock in CD1 albino mouse assessed as shock latency at 30 mg/kg, po preincubated for 30 mins before pentylenetetrazole challenge measured for 30 mins (RVb=253.1 +/- 13 seconds). Format: functional. Conditions: 30 mg/kg.
Experiment [6] deals with Mus musculus. As to the kind of experiment: Anticonvulsant activity against pentylenetetrazole-induced convulsions in CD1 albino mouse assessed as convulsion latency at 10 mg/kg, po preincubated for 30 mins before pentylenetetrazole challenge measured for 30 mins (RVb=599 +/- 37.6 seconds). In kind it is functional. Conditions: 10 mg/kg.
For experiment [7], the system named is Mus musculus. As to the kind of experiment: Anticonvulsant activity against pentylenetetrazole-induced convulsions in CD1 albino mouse assessed as convulsion latency at 30 mg/kg, po preincubated for 30 mins before pentylenetetrazole challenge measured for 30 mins (RVb=599 +/- 37.6 seconds). As to conditions: 30 mg/kg. Format: functional.
In experiment [8] the test system is Mus musculus. As to the kind of experiment: Effect on spontaneous motility in CD1 albino mouse assessed as number of movement on plane board at 10 mg/kg, po after 30 mins by hole-board test. Format: functional. As to conditions: 10 mg/kg. In outline: (§2)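 Hole-board test in male CD-1 mice: animals placed singly on the board and allowed to explore panel and holes. Test run 30 min after po dosing in 1% CMC (10 mL/kg). Hole entries (curiosity) and plane movements (spontaneous motility) counted; 10 mice per group, compared with CMC controls.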

Experiment [9] concerns Mus musculus. The experiment is described as follows: Effect on spontaneous motility in CD1 albino mouse assessed as number of movement on plane board at 30 mg/kg, po after 30 mins by hole-board test. In kind it is functional. Conditions: 30 mg/kg. A digest of the protocol: as §2
In experiment [10] the test system is Mus musculus. As to the kind of experiment: Effect on spontaneous motility in CD1 albino mouse assessed as number of movement on plane board at 50 mg/kg, po after 30 mins by hole-board test. In kind it is functional. A digest of the protocol:
as §2

Experiment [11] concerns Mus musculus. As to the kind of experiment: Effect on spontaneous motility in CD1 albino mouse assessed as number of movement on plane board at 100 mg/kg, po after 30 mins by hole-board test. In kind it is functional. A digest of the protocol: as §2
The test system of experiment [12] is Mus musculus. The experiment is described as follows: Effect on explorative capacity in CD1 albino mouse assessed as curiosity-related number of head plugging activity on hole at 10 mg/kg, po after 30 mins by hole-board test. Format: functional. As to conditions: 10 mg/kg. A digest of the protocol: as §2
Experiment [13] deals with Mus musculus. The experiment is described as follows: Effect on explorative capacity in CD1 albino mouse assessed as curiosity-related number of head plugging activity on hole at 30 mg/kg, po after 30 mins by hole-board test. In kind it is functional. As to conditions: 30 mg/kg. A digest of the protocol: as §2
For experiment [14], the system named is Mus musculus. The experiment is described as follows: Effect on explorative capacity in CD1 albino mouse assessed as curiosity-related number of head plugging activity on hole at 50 mg/kg, po after 30 mins by hole-board test. Format: functional. A digest of the protocol: as §2
In experiment [15] the test system is Mus musculus. The experiment is described as follows: Effect on explorative capacity in CD1 albino mouse assessed as curiosity-related number of head plugging activity on hole at 100 mg/kg, po after 30 mins by hole-board test. Format: functional. A digest of the protocol: as §2
Experiment [16] can be described thus: Displacement of [3H]flumazenil from GABAA/Benzodiazepine receptor in bovine brain. Also on record: species or system Bos taurus. In outline: (§3)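 Bovine brain membranes; displacement of specific [3H]flumazenil (Ro15-1788) binding. Percent inhibition measured at 10 μM; Ki determined only when inhibition at that concentration exceeded 80%. Ki given as mean ± SEM of five determinations.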
(Displacement assays read how much labelled ligand stays bound in the presence of the test substance.)

The test system of experiment [17] is Mus musculus. As to the kind of experiment: Anxiolytic activity in CD1 albino mouse at 10 mg/kg, po after 30 mins by light/dark box test. In kind it is functional, organism-based. Also noted: dose 10 mg/kg. In outline:
(§4)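 Male CD-1 mice (22-24 g) given test substance po in 1% CMC (10 mL/kg), tested 30 min later in a light/dark box. Transfers between compartments and time spent in the illuminated side were measured. Values are mean ± SEM of 15-20 mice; compared with controls.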

Experiment [18] relates to Mus musculus. As to the kind of experiment: Anxiolytic activity in CD1 albino mouse at 30 mg/kg, po after 30 mins by light/dark box test. In kind it is functional, organism-based. Also noted: dose 30 mg/kg. A digest of the protocol: as §4
Experiment [19] relates to Mus musculus. As to the kind of experiment: Anxiolytic activity in CD1 albino mouse at 30 mg/kg, po after 30 mins by light/dark box test in presence of flumazenil. In kind it is functional, organism-based. Also on record: dose 30 mg/kg. A digest of the protocol:
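Light/dark box in male CD-1 mice. Test substance given po in 1% CMC 30 min before the test, with flumazenil 100 mg/kg ip (saline) co-treatment. Transfers between compartments and time in the lit side recorded. Mean ± SEM of 15-20 mice.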

Experiment [20] concerns Mus musculus. As to the kind of experiment: Effect on learning and memory process in CD1 albino mouse assessed as decrease in retention latency at 10 mg/kg, po after 24 hrs by passive avoidance test. Also noted: dose 10 mg/kg. Format: functional, organism-based. In outline: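 Step-through passive avoidance in a two-compartment box (lit and dark compartments joined by a guillotine door). Male CD-1 mice dosed po (1% CMC) 30 min before training; retention tested 24 h later. Training and retention latencies recorded; mean ± SEM of 15-20 mice versus controls.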

Experiment [21] relates to Mus musculus. The experiment is described as follows: Effect on ethanol-induced sleeping time in CD1 albino mouse assessed as increase in duration of loss of righting reflex at 10 mg/kg, po preincubated 30 mins before ethanol challenge. In kind it is functional, organism-based. Also noted: dose 10 mg/kg.
The test system of experiment [22] is Mus musculus. As to the kind of experiment: Effect on ethanol-induced sleeping time in CD1 albino mouse assessed as increase in duration of loss of righting reflex at 30 mg/kg, po preincubated 30 mins before ethanol challenge. In kind it is functional, organism-based. Also noted: dose 30 mg/kg.
The species named for experiment [23] is Bos taurus. As to the kind of experiment: Displacement of [3H]flumazenil from GABAA/Benzodiazepine receptor in bovine brain at 10 uM. A digest of the protocol:
as §3

Activity calls are given as the source filed them. The rule behind the calls is not given here.

This passage reports Activity and Ki results from ChEMBL document CHEMBL1158477, “Synthesis, in vivo evaluation, and molecular modeling studies of new pyrazolo[5,1-c][1,2,4]benzotriazine 5-oxide derivatives. Identification of a bifunctional hydrogen bond area related to the inverse agonism” (J Med Chem, 2009).

As for `CCOC(=O)c1ncn2c1CN(C)C(=O)c1cc(F)ccc1-2`, in experiment [1], the result was Active.

As usually defined, the Ki is the equilibrium dissociation constant of an inhibitor or competing ligand from its target. For `CC(Oc1ccc2c(c1)n1ncc(I)c1n[n+]2[O-])c1ccccc1` (single isomer, unassigned; (-)) [listing 1 of 2 here], the Activity in [2] came to 2; in [3], 1.6; in [4], 513 s; in [5], 323.7 s; in experiment [6], 1078 s; in [7], 549.2 s. Moreover, the Activity in experiment [8] is listed as 61.9; in experiment [9], 56.8; in experiment [10], 44; in experiment [11], 59.2; in experiment [12] it was 27; in [13] it was 34.5. The Activity came out at 13.3 in [14] and 22.9 in experiment [15]. This compound also displayed a Ki in experiment [16] of 2.1 nM.

As for `CC(Oc1ccc2c(c1)n1ncc(I)c1n[n+]2[O-])c1ccccc1` (single isomer, unassigned; (-)) [listing 2 of 2 here], the outcome in experiment [17], in experiment [18] and in [20] was Active. In addition, the result in experiment [19], in experiment [21] and in [22] was inactive. The compound further displayed an Activity in experiment [23] of over 80%.
